≈ marks a conversion by molar mass, not a printed value.
Legend:
[1] = Cytotoxicity against human Ca9-22 cells assessed as cell death at MIC after 24 hrs by LDH assay; type: toxicity, cell-based; settings: ca9-22, 24 h
Summary of the method: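 Ca9-22 gingival epithelial cells were grown in DMEM with 10% heat-inactivated FBS and 2 mM L-glutamine at 37 °C, 5% CO2, then trypsinized and seeded at 70 000 cells/well for 24 h. Compound was applied for 24 h, with medium-only and Triton 1% controls (Triton = 100% cytotoxicity). Supernatant was mixed with CytoTox reagent for 30 min in the dark at room temperature, then stopped, and OD was read at 490 nm. Three experiments, each in triplicate.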

[2] = Cytotoxicity against human THP1 cells assessed as cell death at MIC after 24 hrs by LDH assay; type: toxicity, cell-based; settings: thp-1, 24 h
Summary of the method: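 THP-1 cells were grown in RPMI 1640 with 1 mM pyruvate, 10% FBS and 2 mM L-glutamine at 37 °C, 5% CO2. They were seeded at 70 000 cells/well and differentiated with PMA 10 ng/mL for 72 h. Medium was replaced with compound for 24 h, with medium-only and Triton 1% controls (Triton = 100%). LDH release was measured in supernatant with CytoTox reagent for 30 min in the dark at room temperature, then stopped, and OD was read at 490 nm. Three experiments, each in triplicate.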

Streptococcus gordonii [3] = test: Bactericidal activity against Streptococcus gordonii DL1 preincubated for 24 hrs under anaerobic condition followed by incubation in columbia petri plates for 24 hrs by broth microdilution method; type: functional
Summary of the method: (§1)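 CLSI broth microdilution in BHI. Compounds serially diluted 1:2 from 300 µg/mL; doxycycline control from 32.8 µg/mL; solvent mix also diluted. Wells inoculated with 3x10^7 CFU/mL, incubated 24 h anaerobically. MIC is the lowest clear well. Clear wells are plated on Columbia agar for 24 h; MBC is the lowest concentration killing ≥99% of inoculum.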

[4] = Cytotoxicity against human THP1 cells assessed as cell viability at MIC after 24 hrs by MTT assay relative to control; type: toxicity, cell-based, THP-1; settings: read-out: Activity
Summary of the method: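 THP-1 grown in RPMI with pyruvate, Hepes and 10% FBS. Seeded at 70 000 cells/well and differentiated with PMA 10 ng/mL for 72 h. Medium removed, then compound at its MIC added for 24 h; Triton 1% positive control. MTT from 5 mg/mL stock for 4 h at 37 °C; acid-isopropanol solubilization; OD 595/655 nm as % of untreated. Three experiments in triplicate.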

Streptococcus gordonii [5] = test: Potency index, ratio of doxycycline MBC=>99 to compound MBC=>99 for Streptococcus gordonii DL1; type: functional
[6] = Cytotoxicity against human Ca9-22 cells assessed as cell viability at MIC after 24 hrs by MTT assay relative to control; type: toxicity, cell-based; settings: read-out: Activity
Streptococcus gordonii [7] = test: Antibacterial activity against Streptococcus gordonii DL1 preincubated for 24 hrs under anaerobic condition followed by incubation in columbia petri plates for 24 hrs by broth microdilution method; type: functional; summary of the method: as §1
Streptococcus gordonii [8] = test: Antibacterial activity against Streptococcus gordonii DL1 incubated for 24 hrs under anaerobic condition by agar dilution method; type: functional; settings: DL1, 24 h
Summary of the method: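 Columbia agar with horse blood containing compound at 300, 250, 200, 150, 100, 90, 80 or 70 µg/mL. Doxycycline positive control at 1:2 dilutions from 1.31 µg/mL; DMSO + methanol and water as negative controls. 2 µl spots of 10^5 CFU/mL inoculum, anaerobic incubation 24 h. MIC taken as lowest concentration preventing growth. Done three times.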

| SMILES | mortality [1] [%] | mortality [2] [%] | MBC=>99 (Streptococcus gordonii [3]) [µg/mL] | viability at 24 h [4] [%] | Ratio (Streptococcus gordonii [5]) | viability at 24 h [6] [%] | MIC (Streptococcus gordonii [7]) [µg/mL] | MIC (Streptococcus gordonii [8]) [µg/mL] |
| --- | --- | --- | --- | --- | --- | --- | --- | --- |
| CCCCCCCCCCCCCCCC[C@@H]1OC(=O)C(C)=C1C(=O)O | 12 | 10 | 9.38 (≈ 25.6 µM) | 106 | 3 | 96 | 9.38 (≈ 25.6 µM) | > 300 |
| CCCCCCCCC[C@@H]1OC(=O)C(C)=C1C(=O)O | – | – | >300 | – | – | – | 150 (≈ 559 µM) | 150 (≈ 559 µM) |
| CCCCCCCCCCCCC[C@H]1OC(=O)C(C)=C1C(=O)O | – | – | 18.75 (≈ 57.8 µM) | – | – | – | 4.69 (≈ 14.5 µM) | 90 (≈ 277 µM) |
| C=C[C@H]1CC(=O)O[C@@H]1CCCCCCCCCCCCC | – | – | 75 (≈ 255 µM) | – | – | – | 75 (≈ 255 µM) | > 300 |
| CCCCCCCCCCCCC[C@H]1OC(=O)C[C@H]1O | – | – | 150 (≈ 527 µM) | – | – | – | 75 (≈ 264 µM) | > 300 |
| CCCCCCCCCCCCCCC[C@@H]1OC(=O)C(C)=C1C(=O)O | 9.6 | 20 | 18.75 (≈ 53.2 µM) | 107 | 2 | 100 | 9.38 (≈ 26.6 µM) | 200 (≈ 567 µM) |
| C=C[C@H]1CC(=O)O[C@@H]1CCCCCCCCC | – | – | 150 (≈ 629 µM) | – | – | – | 75 (≈ 315 µM) | > 300 |
| CCCCCCCCCCCCC[C@@H]1OC(=O)C(C)=C1C(=O)O | – | – | 18.75 (≈ 57.8 µM) | – | – | – | 4.69 (≈ 14.5 µM) | 90 (≈ 277 µM) |
| CCCCCCCCC[C@H]1OC(=O)C[C@H]1O | – | – | 300 (≈ 1310 µM) | – | – | – | 150 (≈ 657 µM) | 300 (≈ 1310 µM) |
| CCCCCCCCCCCCC[C@@H]1C=CC(=O)O1 | – | – | 75 (≈ 282 µM) | – | – | – | 75 (≈ 282 µM) | > 300 |
| CCCCCCCCC[C@H]1OC(=O)C(C)=C1C(=O)O | – | – | >300 | – | – | – | 150 (≈ 559 µM) | 150 (≈ 559 µM) |
| CCCCCCC[C@@H]1OC(=O)C(C)=C1C(=O)O | – | – | >300 | – | – | – | > 300 | > 300 |
| CCCCCCCCC[C@@H]1C=CC(=O)O1 | – | – | 300 (≈ 1430 µM) | – | – | – | 150 (≈ 713 µM) | 300 (≈ 1430 µM) |
| C[C@H]1c2cccc(O)c2C(=O)C2=C(O)[C@]3(O)C(=O)C(C(N)=O)=C(O)[C@@H](N(C)C)[C@@H]3[C@@H](O)[C@@H]21.O [DOXYCYCLINE] | – | – | 32.8 | – | – | – | 0.51 | 0.41 |

— ChEMBL document CHEMBL3856273, “Design, synthesis and biological evaluation of potential antibacterial butyrolactones” (Bioorg Med Chem, 2016)
